ChEMBL document CHEMBL1142258, “Discovery of a series of aminopiperidines as novel iNOS inhibitors” (Bioorg Med Chem Lett, 2008)

How the values were obtained:
[1] = target: T1, Nitric oxide synthase, inducible (Homo sapiens, UniProt P35228); assay: Inhibition of human iNOS expressed in human DLD1 cells after 1 hr; type: cell-based, DLD-1
Method in brief: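 Human iNOS endogenously expressed in DLD-1 cells, eight compound concentrations. Incubated 1 h at 37 °C in 50 mM Hepes with 10 nM [3H]arginine, [14C]citrulline internal standard, β-NADP+, G6P, MgCl2, G6P dehydrogenase, FAD, FMN and BH4. [3H]citrulline was separated on cation-exchange resin and counted; AMT defined background.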

[2] = target: T1, Nitric oxide synthase, inducible; assay: Inhibition of cytokine-induced iNOS activity in human DLD1 cells at 10 uM after 24 hrs; type: cell-based; conditions: DLD-1
[3] = target: T2, Nitric oxide synthase 3 (Homo sapiens, UniProt P29474); assay: Inhibition of human eNOS expressed in insect SF9 cells after 1 hr
T2 sequence (P29474 whole entry): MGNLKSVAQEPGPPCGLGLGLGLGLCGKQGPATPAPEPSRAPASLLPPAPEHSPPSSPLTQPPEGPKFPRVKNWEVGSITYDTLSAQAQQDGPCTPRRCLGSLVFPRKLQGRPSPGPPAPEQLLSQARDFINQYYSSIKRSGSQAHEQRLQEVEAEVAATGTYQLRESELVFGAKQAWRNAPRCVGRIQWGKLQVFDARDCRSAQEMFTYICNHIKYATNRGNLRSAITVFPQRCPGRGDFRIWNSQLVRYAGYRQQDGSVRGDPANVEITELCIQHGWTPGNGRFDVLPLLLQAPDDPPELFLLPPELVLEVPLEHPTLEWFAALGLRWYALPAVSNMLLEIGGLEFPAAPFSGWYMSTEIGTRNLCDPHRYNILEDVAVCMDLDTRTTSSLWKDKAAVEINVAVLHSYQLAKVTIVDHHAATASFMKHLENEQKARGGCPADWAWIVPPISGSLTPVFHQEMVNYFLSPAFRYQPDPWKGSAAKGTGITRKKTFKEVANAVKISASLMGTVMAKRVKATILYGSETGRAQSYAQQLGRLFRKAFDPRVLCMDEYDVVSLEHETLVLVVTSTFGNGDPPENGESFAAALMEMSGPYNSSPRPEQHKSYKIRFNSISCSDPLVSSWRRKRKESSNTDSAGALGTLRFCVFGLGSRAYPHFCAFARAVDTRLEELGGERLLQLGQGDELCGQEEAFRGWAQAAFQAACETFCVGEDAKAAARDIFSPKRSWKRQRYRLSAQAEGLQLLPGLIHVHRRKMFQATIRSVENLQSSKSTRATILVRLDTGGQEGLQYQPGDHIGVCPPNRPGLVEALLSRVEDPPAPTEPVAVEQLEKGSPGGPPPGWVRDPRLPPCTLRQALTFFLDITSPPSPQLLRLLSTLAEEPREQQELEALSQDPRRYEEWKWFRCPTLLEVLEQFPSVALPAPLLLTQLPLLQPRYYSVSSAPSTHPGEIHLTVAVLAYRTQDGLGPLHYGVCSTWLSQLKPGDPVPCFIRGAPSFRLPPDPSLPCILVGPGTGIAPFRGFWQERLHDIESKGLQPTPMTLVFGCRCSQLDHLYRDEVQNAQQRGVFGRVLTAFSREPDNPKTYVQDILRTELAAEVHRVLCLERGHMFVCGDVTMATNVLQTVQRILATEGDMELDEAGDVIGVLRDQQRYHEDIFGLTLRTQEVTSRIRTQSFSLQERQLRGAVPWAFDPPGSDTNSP
Method in brief: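 Human recombinant eNOS from SF9 cells, tested at eight concentrations. Conditions: 10 nM [3H]arginine with NADP+/G6P/G6PDH, MgCl2, FAD, FMN, BH4, plus 25 nM calmodulin, 0.5 mM CaCl2 and 3.5 mM glutathione, in 50 mM Hepes for 1 h at 37 °C. Citrulline was resin-separated and counted, with AMT background. IC50 from one-site fit, geometric mean of ≥3 runs.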

[4] = target: T1, Nitric oxide synthase, inducible; assay: Inhibition of cytokine-induced iNOS activity in human DLD1 cells after 24 hrs; type: cell-based, DLD-1
Method in brief: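 DLD-1 cells were seeded 3 days ahead, then given fresh medium with 20 ng/mL IFNγ, 4 ng/mL TNFα, 2 ng/mL IL1β and 1 mM L-arginine. Compound titrations in 50 mM Hepes pH 7.4 were added at eight concentrations for 24 h at 37 °C, 5% CO2. Nitrite was read with Griess reagent at 540 nm.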

[5] = target: T3, Nitric oxide synthase 1 (Homo sapiens, UniProt P29475); assay: Inhibition of human nNOS expressed in insect SF9 cells after 1 hr
T3 sequence (P29475 whole entry): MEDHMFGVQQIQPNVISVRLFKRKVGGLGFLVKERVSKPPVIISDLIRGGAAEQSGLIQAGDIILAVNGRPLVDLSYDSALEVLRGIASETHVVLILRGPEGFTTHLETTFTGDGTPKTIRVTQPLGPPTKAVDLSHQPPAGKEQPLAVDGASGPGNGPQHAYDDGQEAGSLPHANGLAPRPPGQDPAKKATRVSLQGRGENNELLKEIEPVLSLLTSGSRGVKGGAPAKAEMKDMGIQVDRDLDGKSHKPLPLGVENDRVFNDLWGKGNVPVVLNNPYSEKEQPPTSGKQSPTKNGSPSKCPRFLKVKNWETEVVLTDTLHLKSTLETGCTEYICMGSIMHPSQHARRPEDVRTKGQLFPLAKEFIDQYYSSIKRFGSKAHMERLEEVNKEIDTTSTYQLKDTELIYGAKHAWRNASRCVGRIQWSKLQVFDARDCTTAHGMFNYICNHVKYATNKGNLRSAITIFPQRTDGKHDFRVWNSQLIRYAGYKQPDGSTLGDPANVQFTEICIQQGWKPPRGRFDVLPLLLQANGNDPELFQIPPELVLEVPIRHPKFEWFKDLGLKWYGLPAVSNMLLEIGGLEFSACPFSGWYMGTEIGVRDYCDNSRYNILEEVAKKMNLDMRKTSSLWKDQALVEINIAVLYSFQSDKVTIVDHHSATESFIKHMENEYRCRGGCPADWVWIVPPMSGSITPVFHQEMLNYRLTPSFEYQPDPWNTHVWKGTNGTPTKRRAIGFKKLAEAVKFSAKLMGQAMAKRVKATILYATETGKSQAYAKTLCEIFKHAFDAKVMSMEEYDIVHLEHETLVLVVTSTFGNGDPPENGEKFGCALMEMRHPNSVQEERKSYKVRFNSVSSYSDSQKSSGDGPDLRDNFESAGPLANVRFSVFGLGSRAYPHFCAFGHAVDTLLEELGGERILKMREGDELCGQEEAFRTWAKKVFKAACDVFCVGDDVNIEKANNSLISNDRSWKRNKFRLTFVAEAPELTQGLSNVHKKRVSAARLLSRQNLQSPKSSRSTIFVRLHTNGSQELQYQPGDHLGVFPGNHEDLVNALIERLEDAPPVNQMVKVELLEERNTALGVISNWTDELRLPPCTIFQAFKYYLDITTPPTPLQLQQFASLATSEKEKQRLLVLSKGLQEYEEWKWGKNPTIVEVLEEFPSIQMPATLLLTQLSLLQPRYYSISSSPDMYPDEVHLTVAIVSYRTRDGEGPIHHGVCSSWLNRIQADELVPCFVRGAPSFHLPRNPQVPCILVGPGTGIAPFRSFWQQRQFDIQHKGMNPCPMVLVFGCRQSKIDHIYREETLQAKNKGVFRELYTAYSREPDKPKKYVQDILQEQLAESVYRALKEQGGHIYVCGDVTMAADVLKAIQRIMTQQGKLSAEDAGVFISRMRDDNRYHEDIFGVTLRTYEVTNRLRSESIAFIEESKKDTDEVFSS

[6] = species: Homo sapiens; assay: Selectivity for human eNOS to human iNOS
Method in brief: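 Ratio of eNOS IC50 to iNOS IC50, both from [3H]arginine→[3H]citrulline conversion. iNOS was endogenous to DLD-1 cells; eNOS was human recombinant expressed in SF9 cells. Each used 10 nM [3H]arginine with NADP+/G6P/FAD/FMN/BH4 cofactors in 50 mM Hepes for 1 h at 37 °C. The eNOS reaction also had calmodulin, CaCl2 and glutathione. Citrulline was separated by cation exchange and counted. IC50s came from eight concentrations, as geometric means of ≥3 runs.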

[7] = target: T3, Nitric oxide synthase 1; assay: Inhibition of human nNOS expressed in insect SF9 cells at 10 uM after 1 hr
Method in brief: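 Human recombinant nNOS expressed in SF9 cells, incubated with test compound, 10 nM [3H]arginine and [14C]citrulline (80–120 nM) internal standard in 50 mM Hepes for 1 h at 37 °C. Cofactors were β-NADP+, G6P, MgCl2, G6P dehydrogenase, FAD, FMN, BH4, 25 nM calmodulin, 0.5 mM CaCl2 and 3.5 mM glutathione. After MES stop and cation-exchange filtration, [3H]citrulline was counted; background came from 10 µM AMT.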

[8] = target: T4, Nitric oxide synthase 3 (Homo sapiens) (UniProt P29474); assay: Inhibition of human eNOS expressed in insect SF9 cells at 10 uM after 1 hr
T4 sequence (whole entry): T2 sequence (P29474 whole entry)

[9] = target: T1, Nitric oxide synthase, inducible; assay: Inhibition of human iNOS expressed in human DLD1 cells at 10 uM after 1 hr; type: cell-based; conditions: DLD-1

T1 sequence (P35228 whole entry): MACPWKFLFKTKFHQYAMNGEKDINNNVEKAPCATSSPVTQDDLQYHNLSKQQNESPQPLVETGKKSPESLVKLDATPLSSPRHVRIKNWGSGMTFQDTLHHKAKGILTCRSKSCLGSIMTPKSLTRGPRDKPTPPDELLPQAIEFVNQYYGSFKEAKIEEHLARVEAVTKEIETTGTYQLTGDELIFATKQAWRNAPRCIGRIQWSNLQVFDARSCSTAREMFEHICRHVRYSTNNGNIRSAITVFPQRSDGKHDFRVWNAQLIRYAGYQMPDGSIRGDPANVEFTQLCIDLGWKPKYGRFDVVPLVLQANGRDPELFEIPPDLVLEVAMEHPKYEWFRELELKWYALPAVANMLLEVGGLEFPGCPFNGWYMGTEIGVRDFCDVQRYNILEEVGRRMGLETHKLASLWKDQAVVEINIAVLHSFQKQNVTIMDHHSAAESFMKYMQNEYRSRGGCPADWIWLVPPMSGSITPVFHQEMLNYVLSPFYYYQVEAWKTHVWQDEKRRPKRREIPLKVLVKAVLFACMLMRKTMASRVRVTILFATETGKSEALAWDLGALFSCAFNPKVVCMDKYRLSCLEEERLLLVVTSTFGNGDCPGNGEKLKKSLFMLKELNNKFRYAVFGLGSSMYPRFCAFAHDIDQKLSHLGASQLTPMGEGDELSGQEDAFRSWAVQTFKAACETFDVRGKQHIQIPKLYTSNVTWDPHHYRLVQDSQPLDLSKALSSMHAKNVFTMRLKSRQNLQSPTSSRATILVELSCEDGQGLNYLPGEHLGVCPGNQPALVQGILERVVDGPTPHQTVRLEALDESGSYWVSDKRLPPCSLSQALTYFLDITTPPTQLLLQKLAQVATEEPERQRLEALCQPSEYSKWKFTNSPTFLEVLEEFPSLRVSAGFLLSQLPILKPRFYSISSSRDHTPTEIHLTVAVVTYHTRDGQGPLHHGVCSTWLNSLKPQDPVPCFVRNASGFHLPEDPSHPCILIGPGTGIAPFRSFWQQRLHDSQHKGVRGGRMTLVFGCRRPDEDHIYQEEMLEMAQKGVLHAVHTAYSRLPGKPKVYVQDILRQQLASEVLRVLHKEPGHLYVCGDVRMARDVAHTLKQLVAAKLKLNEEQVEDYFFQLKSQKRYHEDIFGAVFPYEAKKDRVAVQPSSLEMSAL

COc1ccc(C#N)c(CN(C)C2CCN(C)CC2)c1
IC50 [1]: 5100 nM
inhibition [2]: < 15%

CN1CCC(N(C)Cc2cc(Br)ccc2C#N)CC1
IC50 [3]: 810 nM
IC50 [1]: 210 nM
IC50 [4]: 3700 nM
IC50 [5]: 530 nM
Ratio IC50 [6]: 4

CN(Cc1cc(Cl)ccc1C#N)C1CCCNCC1 (stereo unspecified)
IC50 [3]: 4400 nM
IC50 [1]: 660 nM
IC50 [5]: 1200 nM
Ratio IC50 [6]: 7
inhibition [2]: 31%

CN(Cc1cc(Cl)ccc1C#N)C1CCN(CC2CC2)CC1
IC50 [3]: 860 nM
IC50 [1]: 250 nM
IC50 [4]: 3500 nM
IC50 [5]: 530 nM
Ratio IC50 [6]: 3

N#Cc1ccc(Cl)cc1CN(c1ccccc1)C1CCNCC1
inhibition [7]: 33%
IC50 [1]: 660 nM
IC50 [4]: 8000 nM
Ratio IC50 [6]: > 15
inhibition [8]: 0%

CN1CCC(N(C)Cc2ccccc2)CC1
inhibition [2]: < 15%
inhibition [9]: < 15%

CCCCN(Cc1cc(Cl)ccc1C#N)C1CCNCC1
IC50 [1]: 570 nM
IC50 [4]: 5000 nM

CCN1CCC(N(C)Cc2cc(Cl)ccc2C#N)CC1
IC50 [3]: 450 nM
IC50 [1]: 370 nM
IC50 [4]: 4500 nM
IC50 [5]: 370 nM
Ratio IC50 [6]: 1

CN(Cc1cc(Cl)ccc1C#N)C1CCN(Cc2ccccc2)CC1
IC50 [3]: 4300 nM
IC50 [1]: 270 nM
IC50 [4]: 3500 nM
IC50 [5]: 1800 nM
Ratio IC50 [6]: 16

CN(Cc1cc(Cl)ccc1C#N)C1CCCNC1 (stereo unspecified)
IC50 [3]: 983 nM
IC50 [1]: 180 nM
IC50 [4]: 4400 nM
IC50 [5]: 190 nM
Ratio IC50 [6]: 5

CC(=N)NCCCC[C@H](N)C(=O)O [L-NIL]
IC50 [3]: 2500 nM
IC50 [1]: 280 nM
IC50 [4]: 31000 nM
IC50 [5]: 6000 nM
Ratio IC50 [6]: 9

CC(C)CN(Cc1cc(Cl)ccc1C#N)[C@@H]1CCCNC1
IC50 [1]: 260 nM
IC50 [4]: 1500 nM
IC50 [5]: 1200 nM
Ratio IC50 [6]: > 25
inhibition [8]: 23%

CC(=N)NCCSCC[C@H](N)C(=O)O [GW-274150]
IC50 [1]: 220 nM
IC50 [5]: 8400 nM
Ratio IC50 [6]: > 45
inhibition [8]: < 15%
inhibition [2]: 26%

CCCCN1CCC(N(C)Cc2cc(Cl)ccc2C#N)CC1
IC50 [3]: 680 nM
IC50 [1]: 340 nM
IC50 [4]: 3800 nM
IC50 [5]: 420 nM
Ratio IC50 [6]: 2

CC(C)CN(Cc1cc(Cl)ccc1C#N)[C@H]1CCCN(C)C1
IC50 [1]: 720 nM
IC50 [4]: 320 nM
IC50 [5]: 6500 nM
Ratio IC50 [6]: > 50
inhibition [8]: 0%

CC(C)CN(Cc1cc(Cl)ccc1C#N)[C@@H]1CCCN(C)C1
IC50 [1]: 470 nM
IC50 [4]: 660 nM
IC50 [5]: 4900 nM
Ratio IC50 [6]: > 15
inhibition [8]: 0%

CN1CCC(N(C)Cc2cc(Cl)ccc2C(F)(F)F)CC1
IC50 [3]: 1400 nM
IC50 [1]: 700 nM
IC50 [5]: 780 nM
Ratio IC50 [6]: 2
inhibition [2]: 48%

CCCN(Cc1cc(Cl)ccc1C#N)C1CCNCC1
IC50 [3]: 1700 nM
IC50 [1]: 130 nM
IC50 [4]: 280 nM
IC50 [5]: 140 nM
Ratio IC50 [6]: 13

CC(C)CN1CCC(N(C)Cc2cc(Cl)ccc2C#N)CC1
IC50 [3]: 540 nM
IC50 [1]: 400 nM
IC50 [4]: 3200 nM
IC50 [5]: 600 nM
Ratio IC50 [6]: 1

CC(C)CN(Cc1cc(Cl)ccc1C#N)C1CCNCC1
IC50 [1]: 390 nM
IC50 [4]: 570 nM
IC50 [5]: 1900 nM
Ratio IC50 [6]: > 25
inhibition [8]: 20%

CCN(Cc1cc(Cl)ccc1C#N)C1CCNCC1
IC50 [3]: 1000 nM
IC50 [1]: 100 nM
IC50 [4]: 580 nM
IC50 [5]: 360 nM
Ratio IC50 [6]: 10

N#Cc1ccc(Cl)cc1CN(CC1CC1)C1CCNCC1
IC50 [3]: 2100 nM
IC50 [1]: 160 nM
IC50 [4]: 1400 nM
IC50 [5]: 748 nM
Ratio IC50 [6]: 13

N#Cc1ccc(Cl)cc1CN(C1CCCC1)C1CCNCC1
inhibition [7]: 24%
IC50 [1]: 1500 nM
IC50 [4]: 6700 nM
Ratio IC50 [6]: > 7
inhibition [8]: 1%

CN(Cc1cc(Cl)ccc1C#N)C1CCNC1 (stereo unspecified)
IC50 [3]: 4000 nM
IC50 [1]: 1200 nM
IC50 [5]: 1200 nM
Ratio IC50 [6]: 3
inhibition [2]: 33%

CCCN1CCC(N(C)Cc2cc(Cl)ccc2C#N)CC1
IC50 [3]: 1100 nM
IC50 [1]: 670 nM
IC50 [4]: 4400 nM
IC50 [5]: 810 nM
Ratio IC50 [6]: 2

CN(Cc1cc(Cl)ccc1C#N)C1CCNCC1
IC50 [3]: 1100 nM
IC50 [1]: 330 nM
IC50 [4]: 5900 nM
IC50 [5]: 350 nM
Ratio IC50 [6]: 3

CC(C)N(Cc1cc(Cl)ccc1C#N)C1CCNCC1
IC50 [3]: 570 nM
IC50 [1]: 32 nM
IC50 [4]: 380 nM
IC50 [5]: 190 nM
Ratio IC50 [6]: 18

CN1CCC(N(C)Cc2ccccc2[N+](=O)[O-])CC1
inhibition [2]: < 15%
inhibition [9]: < 15%

CN1CCC(N(C)Cc2cc([N+](=O)[O-])ccc2Cl)CC1
inhibition [2]: < 15%
inhibition [9]: < 15%

CN(Cc1cc(Cl)ccc1C#N)C1CCN(CCc2ccccc2)CC1
IC50 [3]: 220 nM
IC50 [1]: 300 nM
IC50 [4]: 3300 nM
IC50 [5]: 150 nM
Ratio IC50 [6]: 1

N#Cc1ccc(C(=O)N2CCC3(CC2)N=C(N)c2c(F)ccc(F)c2N3)cn1
inhibition [8]: < 15%

CN1CCC(N(C)Cc2cc(Cl)ccc2C#N)CC1
IC50 [3]: 770 nM
IC50 [1]: 290 nM
IC50 [4]: 3700 nM
IC50 [5]: 540 nM
Ratio IC50 [6]: 3

CN1CCC(N(C)Cc2cc(Cl)ccc2[N+](=O)[O-])CC1
IC50 [3]: 180 nM
IC50 [1]: 90 nM
IC50 [4]: 1100 nM
IC50 [5]: 80 nM
Ratio IC50 [6]: 2

CC(C)CN(Cc1cc(Cl)ccc1C#N)[C@H]1CCCNC1
IC50 [1]: 330 nM
IC50 [4]: 570 nM
IC50 [5]: 5300 nM
Ratio IC50 [6]: > 25
inhibition [8]: 0%

CN1CCC(N(C)Cc2cc(Cl)ccc2Br)CC1
IC50 [3]: 820 nM
IC50 [1]: 420 nM
IC50 [5]: 590 nM
Ratio IC50 [6]: 2
inhibition [2]: 51%

CC(C)CN(Cc1cc(Cl)ccc1C#N)C1CCCNC1 (stereo unspecified)
IC50 [1]: 290 nM
IC50 [4]: 1200 nM
IC50 [5]: 2500 nM
Ratio IC50 [6]: > 15
inhibition [8]: 15%
